What was measured:
[1] = Compound's concentration required to inhibit proliferation of cultured KB cells to 50% growth during 48 hours.; type: functional, cell-based; settings: Homo sapiens
[2] = system: P388; test: Compound was evaluated for antitumor activity against mice implanted with lymphatic leukemia P388 cells (10e6 tumor cells) after intraperitoneal administration of 200 mg/kg per injection; type: functional; settings: Mus musculus, P388, ip
[3] = system: L1210; test: Concentration required to inhibit proliferation of cultured lymphoid leukemia L1210 cells to 50% growth over 48 hours; type: functional, cell-based; settings: Mus musculus, L1210, 48 h
Outline: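 Cultured lymphoid leukemia L1210 cells were exposed to agent for 48 h. IC50 is the micromolar concentration that holds proliferation to 50% growth.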

[4] = system: P388; test: Compound was evaluated for antitumor activity against mice implanted with lymphatic leukemia P388 cells (10e6 tumor cells) after intraperitoneal administration of 100 mg/kg per injection (1-5 days); type: functional; settings: Mus musculus, P388, ip
Outline: (§1)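 Mice implanted ip with 10⁶ lymphocytic leukemia P388 cells; drug given ip on days 1-5. Read-out is % increase in life span (% ILS) versus untreated controls, reported at the highest nontoxic dose tested.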

[5] = system: P388; test: Compound was evaluated for antitumor activity against mice implanted with lymphatic leukemia P388 cells (10e6 tumor cells) after intraperitoneal administration of 200 mg/kg per injection (1-5 days); type: functional; settings: Mus musculus, P388, ip; outline: as §1

Compound	IC50 [3]	other results
CCOC(=O)Nc1cc(N)c([N+](=O)[O-])c(N)n1	–	IC50 [1]: 48 µM; ILS at 200 mg/kg [2]: 0%
CCOC(=O)Nc1cc(NC(C)C(O)COc2ccccc2)c(N)c(N)n1 (stereo unspecified)	21 µM	–
CCOC(=O)Nc1cc(NC(/C(=N/O)c2ccccc2)c2ccccc2)c([N+](=O)[O-])c(N)n1 (stereo unspecified)	45 µM	–
CCOC(=O)Nc1cc(NC(C)C(=O)c2ccc(O)cc2)c([N+](=O)[O-])c(N)n1 (stereo unspecified)	1.2 µM	ILS at 100 mg/kg [4]: 71%
CCOC(=O)Nc1cc(N[C@@H](C)[C@H](O)c2ccccc2)c([N+](=O)[O-])c(N)n1	7.8 µM	ILS at 200 mg/kg [5]: 53%
CCOC(=O)Nc1cc(N[C@@H](C)[C@H](O)c2ccc(O)cc2)c(N)c(N)n1	0.62 µM	ILS at 100 mg/kg [4]: 58%
CCOC(=O)Nc1cc(NC(CC)C(O)c2ccccc2)c([N+](=O)[O-])c(N)n1 (stereo unspecified)	22 µM	–
CCOC(=O)Nc1cc(NC(C)C(O)Cc2ccccc2)c([N+](=O)[O-])c(N)n1 (stereo unspecified)	53 µM	–
CCOC(=O)Nc1cc(N[C@H](C)C(=O)c2ccccc2)c([N+](=O)[O-])c(N)n1	24 µM	ILS at 200 mg/kg [5]: 0%
CCOC(=O)Nc1cc(N[C@H](C)[C@@H](O)c2ccc(O)cc2)c(N)c(N)n1	51 µM	ILS at 200 mg/kg [5]: 0%
CCCCC(Nc1cc(NC(=O)OCC)nc(N)c1[N+](=O)[O-])C(C)O (stereo unspecified)	56 µM	–
CCCCC(O)C(C)Nc1cc(NC(=O)OCC)nc(N)c1[N+](=O)[O-] (stereo unspecified)	55 µM	–
CCOC(=O)Nc1cc(N[C@H](C)[C@@H](O)c2ccccc2)c(N)c(N)n1	5.9 µM	ILS at 200 mg/kg [5]: 10%
CCOC(=O)Nc1cc(N[C@@H](C)C(=O)c2ccc(O)cc2)c([N+](=O)[O-])c(N)n1	24 µM	–
CCOC(=O)Nc1cc(NC(C)C(=O)c2ccc3c(c2)OCO3)c([N+](=O)[O-])c(N)n1 (stereo unspecified)	69 µM	–
CCOC(=O)Nc1cc(NN(C)C(=N)c2ccccc2)c([N+](=O)[O-])c(N)n1	> 100 µM	–
CCOC(=O)Nc1cc(N[C@H](C)C(=O)c2ccc(O)cc2)c([N+](=O)[O-])c(N)n1	44 µM	–

Compound	IC50 [3]	other results
CCOC(=O)Nc1cc(NC(C)C(O)c2ccc3c(c2)OCO3)c([N+](=O)[O-])c(N)n1 (stereo unspecified)	21 µM	–
CCOC(=O)Nc1cc(NC(C)C(O)c2ccc(O)cc2)c([N+](=O)[O-])c(N)n1 (stereo unspecified)	12 µM	–
CCOC(=O)Nc1cc(NC(CC)C(=O)c2ccccc2)c([N+](=O)[O-])c(N)n1 (stereo unspecified)	> 100 µM	–
CCOC(=O)Nc1cc(N/N=C/c2ccccc2)c(N)c(N)n1	–	ILS at 200 mg/kg [2]: 3%
CCOC(=O)Nc1cc(N[C@H](C)[C@@H](O)c2ccc(O)cc2)c([N+](=O)[O-])c(N)n1	23 µM	ILS at 200 mg/kg [5]: 0%
CCOC(=O)Nc1cc(N[C@@H](C)[C@H](O)c2ccc(O)cc2)c([N+](=O)[O-])c(N)n1	12 µM	ILS at 200 mg/kg [5]: 20%
COc1ccc(/C(=N/O)C(C)N)cc1 (stereo unspecified)	> 100 µM	–
CCCCC(Nc1cc(NC(=O)OCC)nc(N)c1[N+](=O)[O-])C(C)=O (stereo unspecified)	31 µM	–
CCCCC(=O)C(C)Nc1cc(NC(=O)OCC)nc(N)c1[N+](=O)[O-] (stereo unspecified)	54 µM	–
CCOC(=O)Nc1cc(N[C@H](C)[C@@H](O)c2ccccc2)c([N+](=O)[O-])c(N)n1	31 µM	ILS at 200 mg/kg [5]: 0%
CCCCC(O)C(C)Nc1cc(NC(=O)OCC)nc(N)c1N (stereo unspecified)	18 µM	ILS at 200 mg/kg [5]: 10%
CCOC(=O)Nc1cc(NC(C)C(O)COc2ccccc2)c([N+](=O)[O-])c(N)n1 (stereo unspecified)	55 µM	–
CCOC(=O)Nc1cc(NC(C)C(=O)COc2ccccc2)c([N+](=O)[O-])c(N)n1 (stereo unspecified)	89 µM	–
CCOC(=O)Nc1cc(N[C@@H](C)/C(=N\O)c2ccc(O)cc2)c([N+](=O)[O-])c(N)n1	26 µM	–
CCOC(=O)Nc1cc(NC(C)C(=O)Cc2ccccc2)c([N+](=O)[O-])c(N)n1 (stereo unspecified)	10 µM	ILS at 200 mg/kg [5]: 10%
CCOC(=O)Nc1cc(NCCc2ccccc2)c(N)c(N)n1	–	IC50 [1]: 75 µM
CCOC(=O)Nc1cc(NCCc2ccccc2)c([N+](=O)[O-])c(N)n1	–	IC50 [1]: > 100 µM
